Calls of active or inactive are those of the source. No cut-off for these calls is given here.
Tests used:
Nucleic Acid [1] = test: Binding affinity to Escherichia coli pUC19 DNA assessed as relaxation of supercoiled DNA by agarose gel electrophoresis in presence of Cu ions; type: nucleic-acid assay
Summary of the method: (§1)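 DNA supplied in 10 mM Tris-Cl pH 8.5, diluted into Tris pH 7.4 (final 5 mM) plus NaCl (final 50 mM). Jadomycins premixed 1:1 with Cu(OAc)2 added; final volume 20 μL. Incubated 2 h at 37 °C, quenched with loading buffer, run on 1% agarose with ethidium bromide (0.75 μg mL−1), 30 min at 8 V cm−1 in 1× TAE. Bands visualized by UV transillumination.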

Salmonella typhimurium = test: Antimicrobial activity against Salmonella enterica Typhimurium C587 by CLSI method; type: functional, organism-based; settings: Salmonella enterica subsp. enterica serovar Typhimurium
Summary of the method: (§2)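 Broth MIC determination following Clinical and Laboratory Standards Institute methods. Panel: Gram-positive S. aureus C622, MRSA C623, S. epidermidis C960, B. subtilis C971, E. faecalis C625; Gram-negative S. enterica Typhimurium C587, E. coli C498, P. aeruginosa H187. Activity read as minimum inhibitory concentration.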

Escherichia coli = test: Antimicrobial activity against Escherichia coli C498 by CLSI method; type: functional, organism-based; summary of the method: as §2
Nucleic Acid [2] = test: Binding affinity to Escherichia coli pUC19 DNA assessed as relaxation of supercoiled DNA at 0.1 to 100 uM by agarose gel electrophoresis in presence of Cu ions; type: nucleic-acid assay; summary of the method: as §1
[3] = Cytotoxicity against human NCI60 cells; type: functional
Summary of the method: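 NCI 60-cell-line screen covering leukemia, NSCLC, colon, CNS, melanoma, ovarian, renal, prostate and breast lines. Five doses spanning 5 log10, top concentration 32 μM. Percent growth and mean optical density measured per NCI protocol. OD plotted against concentration to give GI50, TGI and LC50, reported as median (range) over up to 59 lines.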

Nucleic Acid [4] = test: Binding affinity to Escherichia coli pUC19 DNA assessed as relaxation of supercoiled DNA at 100 uM by agarose gel electrophoresis; type: nucleic-acid assay
Summary of the method: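 DNA in 10 mM Tris-Cl pH 8.5, diluted into Tris pH 7.4 (final 5 mM) and NaCl (final 50 mM). Jadomycin added without copper; volume 20 μL; 2 h at 37 °C. Quenched with loading buffer, electrophoresed on 1% agarose containing ethidium bromide (0.75 μg mL−1), 30 min at 8 V cm−1 in 1× TAE. UV visualization.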

Staphylococcus aureus = test: Antimicrobial activity against methicillin-resistant Staphylococcus aureus isolate C623 by CLSI method; type: functional
[5] = tested on: Staphylococcus epidermidis; test: Antimicrobial activity against Staphylococcus epidermidis C960 by CLSI method; type: functional; summary of the method: as §2
Pseudomonas aeruginosa = test: Antimicrobial activity against Pseudomonas aeruginosa H187 by CLSI method; type: functional, organism-based; summary of the method: as §2

| Structure (SMILES) | EC50 (Nucleic Acid [1]) | Activity (Salmonella typhimurium) | Activity (Escherichia coli) | Activity (Nucleic Acid [2]) | GI50 [3] | LC50 [3] | TGI [3] | Activity (Nucleic Acid [4]) | MIC (Staphylococcus aureus) | MIC [5] | Activity (Pseudomonas aeruginosa) |
| --- | --- | --- | --- | --- | --- | --- | --- | --- | --- | --- | --- |
| CCC[C@@H]1C(=O)OC2c3cc(C)cc(O)c3C3=C(C(=O)c4c(O[C@H]5C[C@@H](O)[C@@H](O)[C@H](C)O5)cccc4C3=O)N21 (mixture of isomers) | 86 µM | inactive | inactive | Dose-dependent effect | 4.9 µM | 19 µM | 10 µM | inactive | 32 µg/mL | 4 µg/mL | inactive |
| CCCC[C@@H]1C(=O)OC2c3cc(C)cc(O)c3C3=C(C(=O)c4c(O[C@H]5C[C@@H](O)[C@@H](O)[C@H](C)O5)cccc4C3=O)N21 (mixture of isomers) | 144 µM | inactive | inactive | Dose-dependent effect | 4.2 µM | 18 µM | 8.7 µM | inactive | 32 µg/mL | 4 µg/mL | inactive |

— ChEMBL document CHEMBL1938389, “Jadomycins derived from the assimilation and incorporation of norvaline and norleucine” (J Nat Prod, 2011)
